The values that follow come from ChEMBL document CHEMBL1127410, “Dipeptide phosphonates as inhibitors of dipeptidyl peptidase IV” (J Med Chem, 1994).

For orientation: half-life means how long it takes for the measured level to halve. Lower therefore signals rapid decline.

Data set [1] addresses Dipeptidyl peptidase 4 (Homo sapiens) (UniProt P27487).
Data set [2] can be described thus: Half life for the spontaneous hydrolysis in buffer was measured. It is filed as ADME. The method in brief:
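Inhibitor (0.1 mM final) in 0.05 M Tris pH 7.8 with 10% v/v Me2SO. Spontaneous hydrolysis followed as absorbance rise at 270 nm (phenoxy), 280 nm (4-chlorophenoxy) or 277 nm (4-fluorophenoxy). Half-lives from first-order plots of ln(Af − At) vs time, Af being final absorbance of monophenyl ester plus phenol.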

In data set [3] the target is Chymotrypsinogen A (Bos taurus) (UniProt P00766).
For data set [4], the target named is T1, Neutrophil elastase (Homo sapiens) (UniProt P08246).
T1 sequence (whole entry): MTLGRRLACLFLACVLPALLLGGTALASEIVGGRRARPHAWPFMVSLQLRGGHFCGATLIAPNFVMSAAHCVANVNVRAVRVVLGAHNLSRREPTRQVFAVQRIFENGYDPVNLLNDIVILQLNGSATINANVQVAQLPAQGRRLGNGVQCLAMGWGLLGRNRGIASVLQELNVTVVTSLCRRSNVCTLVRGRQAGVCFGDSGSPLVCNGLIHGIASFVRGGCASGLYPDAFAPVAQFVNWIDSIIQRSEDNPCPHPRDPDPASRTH
Kind of data set: The second order inhibition rate constant for the compound was measured against HLE; NI-No inhibition after 30 min of incubation of enzyme with inhibitor.

The target in data set [5] is Cathepsin B (Homo sapiens) (UniProt P07858). Kind of data set: The second order inhibition rate constant for the compound was measured against cathepsin B; NI-No inhibition after 30 min of incubation of enzyme with inhibitor. The method in brief: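 Cathepsin B incubated with inhibitor in 100 mM KH2PO4, 1.33 mM EDTA, 2.7 mM fresh cysteine pH 6.0, 8-9% Me2SO, 23 °C. Aliquots assayed with Z-Arg-Arg-AMC, fluorescence at ex 380/em 460 nm. kobs from ln v/v0 vs time. NI means no inhibition after 30 min.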

The target in data set [6] is T2, Choline O-acetyltransferase (Rattus norvegicus) (UniProt P32738).
T2 sequence (whole entry): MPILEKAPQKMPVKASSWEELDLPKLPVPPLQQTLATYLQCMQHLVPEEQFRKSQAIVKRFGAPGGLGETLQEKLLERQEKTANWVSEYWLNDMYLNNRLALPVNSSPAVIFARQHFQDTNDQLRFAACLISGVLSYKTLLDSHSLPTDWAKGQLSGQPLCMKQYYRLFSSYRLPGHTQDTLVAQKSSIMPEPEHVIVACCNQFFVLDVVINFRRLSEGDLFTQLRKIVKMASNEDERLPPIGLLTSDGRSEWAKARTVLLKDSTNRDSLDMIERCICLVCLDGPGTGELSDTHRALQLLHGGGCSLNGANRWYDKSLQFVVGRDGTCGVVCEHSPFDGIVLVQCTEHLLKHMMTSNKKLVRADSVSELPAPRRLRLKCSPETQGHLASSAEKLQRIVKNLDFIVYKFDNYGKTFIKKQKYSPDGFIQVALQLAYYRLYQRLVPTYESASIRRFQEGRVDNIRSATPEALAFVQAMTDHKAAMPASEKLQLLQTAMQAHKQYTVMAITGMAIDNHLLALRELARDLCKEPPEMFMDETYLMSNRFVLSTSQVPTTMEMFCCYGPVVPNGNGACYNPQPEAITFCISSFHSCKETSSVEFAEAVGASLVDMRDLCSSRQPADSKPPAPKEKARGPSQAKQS

Data set [7] deals with T3, Chymotrypsin-like elastase family member 2A (Sus scrofa) (UniProt P08419).
T3 sequence (whole entry): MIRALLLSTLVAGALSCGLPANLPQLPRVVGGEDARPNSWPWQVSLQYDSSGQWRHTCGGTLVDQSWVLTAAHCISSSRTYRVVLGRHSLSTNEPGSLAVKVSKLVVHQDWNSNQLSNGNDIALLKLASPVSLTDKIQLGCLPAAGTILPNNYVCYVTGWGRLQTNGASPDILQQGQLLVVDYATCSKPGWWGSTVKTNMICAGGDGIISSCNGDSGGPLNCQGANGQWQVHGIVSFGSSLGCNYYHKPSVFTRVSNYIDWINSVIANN
Kind of data set: The second order inhibition rate constant for the compound was measured against PPE; NI-No inhibition after 30 min of incubation of enzyme with inhibitor.

A further data set concerns the target T4, Papain (Carica papaya) (UniProt P00784).
T4 sequence (whole entry): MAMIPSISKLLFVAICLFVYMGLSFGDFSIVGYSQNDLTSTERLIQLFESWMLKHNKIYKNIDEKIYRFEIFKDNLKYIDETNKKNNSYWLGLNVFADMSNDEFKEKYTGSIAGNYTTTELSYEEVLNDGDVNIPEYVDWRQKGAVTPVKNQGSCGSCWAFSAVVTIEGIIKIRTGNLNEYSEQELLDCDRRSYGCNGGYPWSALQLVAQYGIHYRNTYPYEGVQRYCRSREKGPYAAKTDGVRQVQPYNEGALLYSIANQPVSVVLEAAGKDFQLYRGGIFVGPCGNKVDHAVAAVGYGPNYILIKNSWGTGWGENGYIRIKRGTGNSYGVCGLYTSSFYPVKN
Kind of data set: The second order inhibition rate constant for the compound was measured against papain; NI-No inhibition after 30 min of incubation of enzyme with inhibitor. The method in brief:
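Papain incubated with inhibitor in 50 mM Tris-HCl, 2 mM EDTA, 5 mM fresh cysteine pH 7.5, 8-9% Me2SO, 23 °C. Aliquots assayed with Bz-Arg-AMC, fluorescence at ex 380/em 460 nm. kobs from ln v/v0 vs time. NI means no inhibition after 30 min.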

Data set [8] concerns the target Chymotrypsinogen A (Bos taurus) (UniProt P00766). Kind of data set: The second order inhibition rate constant for the compound was measured against chymotrypsinogen.

Sequence of Dipeptidyl peptidase 4 (Homo sapiens) (P27487 whole entry, looked up): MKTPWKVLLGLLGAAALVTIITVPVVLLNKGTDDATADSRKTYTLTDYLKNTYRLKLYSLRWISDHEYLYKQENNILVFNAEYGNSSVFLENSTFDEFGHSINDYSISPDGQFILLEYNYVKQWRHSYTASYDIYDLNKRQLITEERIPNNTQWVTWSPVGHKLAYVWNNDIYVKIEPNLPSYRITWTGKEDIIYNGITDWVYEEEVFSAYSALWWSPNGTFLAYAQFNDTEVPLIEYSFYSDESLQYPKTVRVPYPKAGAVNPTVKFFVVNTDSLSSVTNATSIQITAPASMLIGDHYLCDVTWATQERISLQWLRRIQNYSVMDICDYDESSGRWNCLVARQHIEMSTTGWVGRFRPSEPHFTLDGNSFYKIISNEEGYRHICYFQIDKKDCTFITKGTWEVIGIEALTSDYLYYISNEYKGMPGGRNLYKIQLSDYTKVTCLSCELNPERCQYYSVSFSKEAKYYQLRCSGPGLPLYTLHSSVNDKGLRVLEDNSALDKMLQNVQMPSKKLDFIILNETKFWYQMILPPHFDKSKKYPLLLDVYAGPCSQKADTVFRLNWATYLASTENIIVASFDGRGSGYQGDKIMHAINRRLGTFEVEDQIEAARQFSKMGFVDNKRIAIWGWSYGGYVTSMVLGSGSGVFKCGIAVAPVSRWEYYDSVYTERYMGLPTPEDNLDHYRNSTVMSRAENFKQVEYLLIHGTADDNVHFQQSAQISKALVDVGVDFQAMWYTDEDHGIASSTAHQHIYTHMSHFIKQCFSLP

Molecule `NCCCC[C@H](N)C(=O)N1CCCCC1P(=O)(Oc1ccccc1)Oc1ccccc1` (some centres not stated) had a K obs / 1 in data set [1] of 4.2 M⁻¹ s⁻¹. The molecule also yielded a half-life in data set [2] above 48 h.

On to `C[C@H](N)C(=O)N1CCCCC1P(=O)(Oc1ccc(Cl)cc1)Oc1ccc(Cl)cc1` (some centres not stated) [listing 1 of 2 here], for which the K obs / 1 in data set [1] worked out at 1300 M⁻¹ s⁻¹.

Consider `C[C@H](N)C(=O)N1CCCCC1P(=O)(Oc1ccc(F)cc1)Oc1ccc(F)cc1` (some centres not stated), for which the K obs / 1 in data set [1] worked out at 12 M⁻¹ s⁻¹. Further, the half-life in data set [2] was 68 h.

Take `C[C@H](N)C(=O)N1CCC[C@H]1P(=O)(Oc1ccccc1)Oc1ccccc1.Cl`: the K obs / 1 in data set [1] is 1.2 M⁻¹ s⁻¹; in data set [3], “No inhibition”; in [4] it was “No inhibition”; in [5], “No inhibition”; in [6], “No inhibition”; in [7], “No inhibition”. Further, the “K obs / 1” value on Papain (Carica papaya) is “No inhibition”. In data set [2], this molecule had a half-life of 23.1 h.

Regarding `C[C@H](N)C(=O)N1CCC[C@H]1P(=O)(Oc1ccc(Cl)cc1)Oc1ccc(Cl)cc1`, the K obs / 1 in [1] is 28 M⁻¹ s⁻¹; in data set [4] it was “No inhibition”; in data set [8], 26 M⁻¹ s⁻¹; in data set [5], “No inhibition”; in [7] it was “No inhibition”; on Papain (Carica papaya) it was “No inhibition”. In addition, the half-life in [2] is 5.3 h.

Take `Br.Br.NCCCC[C@H](N)C(=O)N1CCC[C@H]1P(=O)(Oc1ccccc1)Oc1ccccc1`: in [1], the K obs / 1 was determined as 1.7 M⁻¹ s⁻¹. Moreover, the half-life in data set [2] was 52 h.

Regarding `C[C@H](N)C(=O)N1CCCCC1P(=O)(Oc1ccc(Cl)cc1)Oc1ccc(Cl)cc1` (mixture of isomers) [listing 1 of 2 here], the K obs / 1 in [1] was 156 M⁻¹ s⁻¹; in [4], “No inhibition”; in [8], 18 M⁻¹ s⁻¹; in data set [5], “No inhibition”; in data set [7], “No inhibition”; at Papain (Carica papaya) it was “No inhibition”.

`C[C@H](N)C(=O)N1CCCCC1P(=O)(Oc1ccccc1)Oc1ccccc1` (some centres not stated) returned a K obs / 1 in data set [1] of 12.6 M⁻¹ s⁻¹. The same molecule showed a half-life in data set [2] above 72 h.

In the case of `C[C@H](N)C(=O)N1CCCCC1P(=O)(Oc1ccc(Cl)cc1)Oc1ccc(Cl)cc1` (mixture of isomers) [listing 2 of 2 here], the half-life in data set [2] is 67 h.

In turn, `C[C@H](N)C(=O)N1CCCCC1P(=O)(Oc1ccc(Cl)cc1)Oc1ccc(Cl)cc1` (some centres not stated) [listing 2 of 2 here] yielded a T1/2 in [2] above 48 h.
